According to ChEMBL document CHEMBL3407461 (J Med Chem, 2014):
The source made the active and inactive calls.

Experiments:
hERG (KCNH2) = hERG (KCNH2) (Homo sapiens, UniProt Q12809); assay: Inhibition of human ERG at 10 uM by PDSP screening
[1] = target: T1, Adenosine receptor A1 (Mus musculus) (UniProt Q60612); assay: Displacement of [125I]I-AB-MECA from mouse A1 adenosine receptor expressed in HEK293 cells at 10 uM after 60 mins by liquid scintillation counting
T1 sequence (whole entry): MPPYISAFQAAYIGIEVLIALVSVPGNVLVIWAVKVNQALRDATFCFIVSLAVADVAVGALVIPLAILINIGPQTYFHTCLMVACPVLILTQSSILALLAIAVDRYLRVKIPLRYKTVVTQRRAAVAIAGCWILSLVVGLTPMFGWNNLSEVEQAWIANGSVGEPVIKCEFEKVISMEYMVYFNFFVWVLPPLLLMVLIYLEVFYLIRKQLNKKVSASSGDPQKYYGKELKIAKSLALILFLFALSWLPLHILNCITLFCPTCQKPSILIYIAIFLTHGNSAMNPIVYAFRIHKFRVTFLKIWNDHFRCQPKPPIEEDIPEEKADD

Mus musculus [2] = assay: Antinociceptive activity in chronic constriction injury neutropathic pain CD-1 mouse model assessed as time for peak protection at 3 umol/kg, po; type: functional
Outline: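 Male CD-1 mice (25−30 g), chronic constriction injury of left sciatic nerve (Bennett model) under isoflurane. Dosed by gavage (3 μmol/kg, 0.2 mL) at peak mechano-allodynia on day 7; vehicle 10% DMSO in 0.5% methylcellulose. Paw withdrawal threshold (g) measured on the ipsilateral hind paw from 30 min to 5 h post dose. Expressed as % reversal, mean ± SEM over n animals.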

[3] = target: Adenosine receptor A2a (Mus musculus) (UniProt Q60613); assay: Displacement of [3H]CGS21680 from mouse A2A adenosine receptor expressed in HEK293 cells at 10 uM after 60 mins by liquid scintillation counting; type: cell-based
[4] = target: Adenosine receptor A2a (Homo sapiens) (UniProt P29274); assay: Displacement of [3H]CGS21680 from human recombinant A2A adenosine receptor expressed in HEK293 cells at 10 uM after 60 mins by liquid scintillation counting; type: cell-based
Mus musculus [5] = assay: Antinociceptive activity in chronic constriction injury neutropathic pain CD-1 mouse model assessed as maximum protection on ipsilateral hind paw at 3 umol/kg, po after 30 mins to 5 hrs post dose relative to control; type: functional; settings: CD-1, po
[6] = target: T2, Adenosine receptor A1 (Homo sapiens) (UniProt P30542); assay: Displacement of [3H]R-PIA from human recombinant A1 adenosine receptor expressed in CHO cells at 10 uM after 60 mins by liquid scintillation counting; type: cell-based
T2 sequence (whole entry): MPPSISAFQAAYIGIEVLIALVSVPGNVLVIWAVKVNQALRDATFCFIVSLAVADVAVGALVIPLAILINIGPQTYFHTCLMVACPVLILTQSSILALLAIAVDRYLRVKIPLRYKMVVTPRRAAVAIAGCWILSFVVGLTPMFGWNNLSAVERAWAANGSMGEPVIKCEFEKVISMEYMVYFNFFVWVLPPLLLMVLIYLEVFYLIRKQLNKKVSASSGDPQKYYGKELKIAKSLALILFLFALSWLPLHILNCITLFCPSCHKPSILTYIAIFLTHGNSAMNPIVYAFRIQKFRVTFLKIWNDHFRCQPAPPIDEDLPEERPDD

Mus musculus [7] = assay: Antinociceptive activity in chronic constriction injury neutropathic pain CD-1 mouse model at 3 umol/kg, po after 3 hrs post dose relative to control; type: functional
CHO [8] = assay: Selectivity ratio of Ki for mouse A3 adenosine receptor expressed in HEK293 cells to Ki for human recombinant A3 adenosine receptor expressed in CHO cells; type: cell-based
[9] = target: T3, Adenosine receptor A3 (Mus musculus) (UniProt Q61618); assay: Agonist activity at mouse A3 adenosine receptor expressed in HEK293 cells assessed as inhibition of forskolin-stimulated cAMP production after 15 mins relative to control; type: functional, cell-based
T3 sequence (whole entry): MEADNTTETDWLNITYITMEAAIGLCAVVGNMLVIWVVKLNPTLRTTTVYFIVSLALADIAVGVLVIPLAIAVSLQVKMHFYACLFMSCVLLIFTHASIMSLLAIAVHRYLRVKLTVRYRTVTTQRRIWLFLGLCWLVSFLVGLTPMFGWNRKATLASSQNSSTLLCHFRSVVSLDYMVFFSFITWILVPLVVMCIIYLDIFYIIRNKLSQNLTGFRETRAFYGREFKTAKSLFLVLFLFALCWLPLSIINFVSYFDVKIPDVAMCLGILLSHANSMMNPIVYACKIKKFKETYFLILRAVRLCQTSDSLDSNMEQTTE
Outline: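 2 × 10^5 cells/tube, coincubated with forskolin 10 μM plus ligand for 15 min at 37 °C with shaking. Stopped with HCl. cAMP in supernatant measured by competitive binding.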

Adenosine receptor A3 = Adenosine receptor A3 (Mus musculus, UniProt Q61618); assay: Displacement of [125I]I-AB-MECA from mouse A3 adenosine receptor expressed in HEK293 cells after 60 mins by liquid scintillation counting; type: cell-based
[10] = target: Voltage-gated inwardly rectifying potassium channel KCNH2 (Homo sapiens, UniProt Q12809); assay: Inhibition of human ERG by PDSP screening
CHO [11] = assay: Selectivity ratio of IC50 for human ERG to IC50 for human recombinant A3 adenosine receptor expressed in CHO cells; type: cell-based
Cytochrome P450 2D6 = Cytochrome P450 2D6 (Homo sapiens, UniProt P10635); assay: Inhibition of CYP2D6 in human microsomes preincubated for 5 mins before substrate addition measured after 10 mins by LC/MS/MS analysis; type: ADME
Cytochrome P450 1A2 = target: T4, Cytochrome P450 1A2 (Homo sapiens, UniProt P05177); assay: Inhibition of CYP1A2 in human microsomes preincubated for 5 mins before substrate addition measured after 10 mins by LC/MS/MS analysis; type: ADME
T4 sequence (P05177 whole entry): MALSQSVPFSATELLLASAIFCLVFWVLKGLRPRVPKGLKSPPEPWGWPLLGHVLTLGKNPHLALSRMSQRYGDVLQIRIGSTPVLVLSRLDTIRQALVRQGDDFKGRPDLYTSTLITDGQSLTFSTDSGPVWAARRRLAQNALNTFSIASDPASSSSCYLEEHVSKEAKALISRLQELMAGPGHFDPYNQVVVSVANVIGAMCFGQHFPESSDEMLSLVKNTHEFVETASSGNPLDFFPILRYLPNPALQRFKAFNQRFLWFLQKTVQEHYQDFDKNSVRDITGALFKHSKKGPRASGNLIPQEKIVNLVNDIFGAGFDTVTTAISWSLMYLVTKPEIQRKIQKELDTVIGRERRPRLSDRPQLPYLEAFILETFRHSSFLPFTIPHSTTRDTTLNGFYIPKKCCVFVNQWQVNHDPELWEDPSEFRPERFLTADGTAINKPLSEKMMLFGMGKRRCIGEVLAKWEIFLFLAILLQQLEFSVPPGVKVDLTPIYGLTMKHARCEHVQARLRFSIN

Cytochrome P450 2C9 = Cytochrome P450 2C9 (Homo sapiens, UniProt P11712); assay: Inhibition of CYP2C9 in human microsomes preincubated for 5 mins before substrate addition measured after 10 mins by LC/MS/MS analysis; type: ADME
Cytochrome P450 3A4 = Cytochrome P450 3A4 (Homo sapiens, UniProt P08684); assay: Inhibition of CYP3A4 in human microsomes preincubated for 5 mins before substrate addition measured after 10 mins by LC/MS/MS analysis; type: ADME
Liver microsome = assay: Intrinsic clearance in human liver microsomes assessed per mg protein at 100 uM by LC-MS/MS analysis; type: ADME
[12] = Permeability across apical to basolateral side of human Caco2 cells expressing P-gp; type: ADME, cell-based; settings: caco-2
Cytochrome P450 2C19 = Cytochrome P450 2C19 (Homo sapiens, UniProt P33261); assay: Inhibition of CYP2C19 in human microsomes preincubated for 5 mins before substrate addition measured after 10 mins by LC/MS/MS analysis; type: ADME
Homo sapiens = species: Homo sapiens; assay: Binding affinity to sigma2 receptor (unknown origin) by PDSP screening
[13] = target: Sigma non-opioid intracellular receptor 1 (Homo sapiens) (UniProt Q99720); assay: Binding affinity to sigma1 receptor (unknown origin) by PDSP screening
[14] = target: Translocator protein (Homo sapiens) (UniProt P30536); assay: Binding affinity to TSPO (unknown origin) by PDSP screening
Translocator protein (Homo sapiens), sequence (P30536 whole entry): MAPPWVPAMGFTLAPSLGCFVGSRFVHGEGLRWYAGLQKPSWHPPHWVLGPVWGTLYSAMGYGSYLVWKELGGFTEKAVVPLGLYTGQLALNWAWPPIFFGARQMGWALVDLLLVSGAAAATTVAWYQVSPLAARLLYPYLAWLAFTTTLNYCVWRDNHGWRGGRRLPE

Adenosine receptor A2a (Mus musculus), sequence (Q60613 whole entry): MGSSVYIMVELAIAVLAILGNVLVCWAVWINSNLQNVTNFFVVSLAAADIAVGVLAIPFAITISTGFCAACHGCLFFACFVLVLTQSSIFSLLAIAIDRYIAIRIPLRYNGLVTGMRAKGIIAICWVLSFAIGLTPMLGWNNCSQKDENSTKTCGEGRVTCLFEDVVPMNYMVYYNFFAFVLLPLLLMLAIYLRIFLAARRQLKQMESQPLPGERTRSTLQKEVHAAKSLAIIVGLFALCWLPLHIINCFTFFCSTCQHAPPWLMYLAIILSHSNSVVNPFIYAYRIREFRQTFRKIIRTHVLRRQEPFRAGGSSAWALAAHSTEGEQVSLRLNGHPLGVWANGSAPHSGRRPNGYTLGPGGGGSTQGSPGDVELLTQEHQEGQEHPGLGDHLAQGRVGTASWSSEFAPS
Voltage-gated inwardly rectifying potassium channel KCNH2, sequence (Q12809 whole entry): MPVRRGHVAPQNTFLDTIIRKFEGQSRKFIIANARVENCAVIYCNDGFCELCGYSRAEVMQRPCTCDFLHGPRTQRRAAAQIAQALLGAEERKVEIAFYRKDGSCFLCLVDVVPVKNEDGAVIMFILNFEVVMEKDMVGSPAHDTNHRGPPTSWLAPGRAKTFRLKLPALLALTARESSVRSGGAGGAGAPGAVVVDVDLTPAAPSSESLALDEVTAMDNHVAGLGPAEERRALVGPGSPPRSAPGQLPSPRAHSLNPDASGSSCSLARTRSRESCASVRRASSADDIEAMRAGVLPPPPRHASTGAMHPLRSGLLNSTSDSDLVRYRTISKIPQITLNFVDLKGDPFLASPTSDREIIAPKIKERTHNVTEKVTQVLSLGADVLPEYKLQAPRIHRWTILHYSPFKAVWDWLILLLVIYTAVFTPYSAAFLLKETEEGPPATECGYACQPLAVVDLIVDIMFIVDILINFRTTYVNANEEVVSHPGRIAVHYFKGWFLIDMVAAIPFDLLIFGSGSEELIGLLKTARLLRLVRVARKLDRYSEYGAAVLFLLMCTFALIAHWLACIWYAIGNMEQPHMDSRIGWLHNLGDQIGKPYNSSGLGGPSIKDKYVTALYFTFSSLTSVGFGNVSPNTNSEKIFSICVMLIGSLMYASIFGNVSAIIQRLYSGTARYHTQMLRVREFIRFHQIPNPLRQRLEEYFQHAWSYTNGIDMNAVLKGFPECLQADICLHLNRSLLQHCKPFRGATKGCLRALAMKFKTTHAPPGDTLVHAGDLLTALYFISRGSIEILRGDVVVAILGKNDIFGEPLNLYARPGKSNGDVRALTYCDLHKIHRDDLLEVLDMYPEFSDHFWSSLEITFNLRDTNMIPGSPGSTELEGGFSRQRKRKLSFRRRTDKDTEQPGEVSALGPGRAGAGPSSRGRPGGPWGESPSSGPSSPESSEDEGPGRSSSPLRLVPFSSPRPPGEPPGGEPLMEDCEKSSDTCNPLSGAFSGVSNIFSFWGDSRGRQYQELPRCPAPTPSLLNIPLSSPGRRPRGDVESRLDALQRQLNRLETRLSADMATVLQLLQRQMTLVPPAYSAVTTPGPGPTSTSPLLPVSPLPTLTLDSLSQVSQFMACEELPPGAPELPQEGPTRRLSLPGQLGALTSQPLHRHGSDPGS
Adenosine receptor A2a (Homo sapiens), sequence (P29274 whole entry): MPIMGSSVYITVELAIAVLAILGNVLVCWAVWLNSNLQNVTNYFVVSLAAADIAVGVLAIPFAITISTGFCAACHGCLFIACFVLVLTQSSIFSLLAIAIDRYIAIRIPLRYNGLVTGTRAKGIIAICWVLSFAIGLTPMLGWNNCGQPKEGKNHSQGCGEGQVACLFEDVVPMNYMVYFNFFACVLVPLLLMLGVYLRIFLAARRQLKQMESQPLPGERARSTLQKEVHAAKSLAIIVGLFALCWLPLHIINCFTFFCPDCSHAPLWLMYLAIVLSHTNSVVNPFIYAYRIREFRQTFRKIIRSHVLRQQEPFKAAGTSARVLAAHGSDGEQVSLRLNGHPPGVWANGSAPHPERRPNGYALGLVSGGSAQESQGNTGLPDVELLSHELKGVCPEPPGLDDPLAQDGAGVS
Cytochrome P450 2D6, sequence (P10635 whole entry): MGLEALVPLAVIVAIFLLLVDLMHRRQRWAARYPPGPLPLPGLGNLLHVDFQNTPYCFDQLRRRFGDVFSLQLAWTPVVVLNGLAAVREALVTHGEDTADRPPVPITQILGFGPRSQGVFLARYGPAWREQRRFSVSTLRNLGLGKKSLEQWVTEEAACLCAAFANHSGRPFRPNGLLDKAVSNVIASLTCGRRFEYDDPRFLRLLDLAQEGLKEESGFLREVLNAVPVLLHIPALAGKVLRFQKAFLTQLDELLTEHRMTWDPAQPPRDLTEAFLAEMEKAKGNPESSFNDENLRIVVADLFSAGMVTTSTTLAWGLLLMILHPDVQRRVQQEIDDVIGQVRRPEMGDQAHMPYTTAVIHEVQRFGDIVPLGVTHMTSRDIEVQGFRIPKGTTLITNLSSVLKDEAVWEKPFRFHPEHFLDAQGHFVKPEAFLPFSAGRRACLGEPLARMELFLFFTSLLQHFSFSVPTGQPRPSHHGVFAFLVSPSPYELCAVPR
Cytochrome P450 3A4, sequence (P08684 whole entry): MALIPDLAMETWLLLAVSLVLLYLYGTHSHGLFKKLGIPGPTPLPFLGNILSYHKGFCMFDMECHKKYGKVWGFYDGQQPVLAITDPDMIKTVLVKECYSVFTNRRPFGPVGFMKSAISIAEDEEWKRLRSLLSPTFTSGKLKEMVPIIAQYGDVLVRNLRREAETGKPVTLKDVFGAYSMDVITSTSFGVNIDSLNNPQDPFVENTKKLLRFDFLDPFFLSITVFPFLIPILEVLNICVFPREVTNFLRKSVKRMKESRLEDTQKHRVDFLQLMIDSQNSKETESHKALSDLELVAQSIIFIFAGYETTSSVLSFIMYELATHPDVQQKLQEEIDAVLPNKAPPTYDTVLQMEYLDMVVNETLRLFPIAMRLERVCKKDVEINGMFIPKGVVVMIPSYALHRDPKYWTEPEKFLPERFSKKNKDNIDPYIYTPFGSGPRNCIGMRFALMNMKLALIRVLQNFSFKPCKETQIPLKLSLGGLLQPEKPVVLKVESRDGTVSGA
hERG (KCNH2), sequence (Q12809 whole entry): as the sequence (Q12809 whole entry) above
Cytochrome P450 2C19, sequence (P33261 whole entry): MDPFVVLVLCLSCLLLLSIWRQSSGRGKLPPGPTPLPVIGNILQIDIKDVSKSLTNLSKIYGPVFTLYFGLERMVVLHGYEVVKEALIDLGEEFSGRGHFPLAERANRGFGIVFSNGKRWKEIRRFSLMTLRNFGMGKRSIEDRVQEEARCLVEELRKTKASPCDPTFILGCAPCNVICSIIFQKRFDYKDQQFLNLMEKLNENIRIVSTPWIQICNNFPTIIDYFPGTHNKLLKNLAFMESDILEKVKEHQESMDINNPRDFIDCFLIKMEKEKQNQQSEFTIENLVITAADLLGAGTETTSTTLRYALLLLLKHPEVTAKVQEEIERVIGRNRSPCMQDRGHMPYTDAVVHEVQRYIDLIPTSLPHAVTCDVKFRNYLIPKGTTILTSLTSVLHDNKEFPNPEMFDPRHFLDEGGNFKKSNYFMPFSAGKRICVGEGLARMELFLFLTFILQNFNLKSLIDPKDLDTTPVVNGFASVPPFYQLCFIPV
Sigma non-opioid intracellular receptor 1 (Homo sapiens), sequence (Q99720 whole entry): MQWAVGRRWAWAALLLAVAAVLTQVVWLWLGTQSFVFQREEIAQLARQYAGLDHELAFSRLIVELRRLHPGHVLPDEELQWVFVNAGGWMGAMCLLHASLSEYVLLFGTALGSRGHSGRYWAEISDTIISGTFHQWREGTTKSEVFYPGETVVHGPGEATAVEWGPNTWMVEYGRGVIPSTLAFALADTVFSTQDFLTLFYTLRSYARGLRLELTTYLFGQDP

inhibition [1] [%]	inhibition [3] [%]	inhibition [4] [%]	inhibition [6] [%]	SMILES	Time (Mus musculus [2]) [h]	Emax at 3 µmol/kg (Mus musculus [5]) [%]	Activity (Mus musculus [7]) [%]	other results
72	16	12	35	CNC(=O)[C@@]12C[C@@H]1[C@@H](n1cnc3c(NC)nc(C#Cc4cnn(C)c4)nc31)[C@H](O)[C@@H]2O	1	87.3		inhibition at 10 µM (hERG (KCNH2)): 28%
			22	CNC(=O)[C@@]12C[C@@H]1[C@@H](n1cnc3c(NC)nc(C#Cc4ccccc4Cl)nc31)[C@H](O)[C@@H]2O	0.5	27.5	10.6	Ratio Ki (CHO [8]): > 30
47	3	20	25	CNC(=O)[C@@]12C[C@@H]1[C@@H](n1cnc3c(NC)nc(C#Cc4cccs4)nc31)[C@H](O)[C@@H]2O	1	100		Imax [9]: 28%
				CNC(=O)[C@@]12C[C@@H]1[C@@H](n1cnc3c(NC)nc(C#Cc4ccc(F)c(F)c4)nc31)[C@H](O)[C@@H]2O	1	99	28.7	Ki (Adenosine receptor A3): 0.086 µM; IC50 [10]: 27 µM; Ratio IC50 (CHO [11]): > 10000; Ratio Ki (CHO [8]): > 30
	12	25	37	CNC(=O)[C@@]12C[C@@H]1[C@@H](n1cnc3c(NC)nc(C#Cc4cnccn4)nc31)[C@H](O)[C@@H]2O	1	100		IC50 (Cytochrome P450 2D6): > 10 µM; IC50 (Cytochrome P450 1A2): > 10 µM; IC50 (Cytochrome P450 2C9): > 10 µM; IC50 (Cytochrome P450 3A4): > 10 µM; CLH (Liver microsome): 2.99 µL/min; permeability [12]: impermeable; Imax [9]: 30%; IC50 (Cytochrome P450 2C19): > 10 µM
		15	38	CNC(=O)[C@@]12C[C@@H]1[C@@H](n1cnc3c(NC)nc(C#CC4CC4)nc31)[C@H](O)[C@@H]2O	1	54.6	19.1	
16				CNC(=O)[C@@]12C[C@@H]1[C@@H](n1cnc3c(NCc4cccc(Cl)c4)nc(C#Cc4ccc(F)c(F)c4)nc31)[C@H](O)[C@@H]2O	1		23.7	IC50 [10]: 12.2 µM
			27	CNC(=O)[C@@]12C[C@@H]1[C@@H](n1cnc3c(NC)nc(C#Cc4ccc(F)cc4)nc31)[C@H](O)[C@@H]2O	1	72	10.4	Ratio Ki (CHO [8]): > 30
		21	18	CNC(=O)[C@@]12C[C@@H]1[C@@H](n1cnc3c(NC)nc(C#Cc4ccc(-c5ccccc5)cc4)nc31)[C@H](O)[C@@H]2O	1	57.7	14.3	
38	7	24	6	CNC(=O)[C@@]12C[C@@H]1[C@@H](n1cnc3c(NC)nc(C#Cc4ccc(Cl)s4)nc31)[C@H](O)[C@@H]2O	0.5	93.3	82.8	IC50 [10]: 12.9 µM; IC50 (Cytochrome P450 2D6): > 10 µM; Activity (Homo sapiens): Active; Activity [13]: Active; IC50 (Cytochrome P450 1A2): > 10 µM; IC50 (Cytochrome P450 2C9): > 10 µM; IC50 (Cytochrome P450 3A4): > 10 µM; CLH (Liver microsome): 3.69 µL/min; Activity [14]: Active; permeability [12]: permeable; Imax [9]: 35%; IC50 (Cytochrome P450 2C19): > 10 µM
59	17	18	30	CNC(=O)[C@@]12C[C@@H]1[C@@H](n1cnc3c(NC)nc(C#Cc4ccco4)nc31)[C@H](O)[C@@H]2O	1	100	27.6	inhibition at 10 µM (hERG (KCNH2)): 21%; permeability [12]: permeable
			20	CNC(=O)[C@@]12C[C@@H]1[C@@H](n1cnc3c(NC)nc(C#Cc4ccccc4F)nc31)[C@H](O)[C@@H]2O	0.5	56	9.8	
		8	31	CNC(=O)[C@@]12C[C@@H]1[C@@H](n1cnc3c(NC)nc(C#Cc4nccs4)nc31)[C@H](O)[C@@H]2O	1	53.2	12.7	
			14	CNC(=O)[C@@]12C[C@@H]1[C@@H](n1cnc3c(NC)nc(C#Cc4cccc(F)c4)nc31)[C@H](O)[C@@H]2O	1	46.3	12.4	
			13	CNC(=O)[C@@]12C[C@@H]1[C@@H](n1cnc3c(NC)nc(C#Cc4ccc(Cl)cc4)nc31)[C@H](O)[C@@H]2O	0.5	40.4	4.6	
